Activity calls are given as the source filed them. The rule behind the calls is not given here.
Target: Phosphatidylinositol 4,5-bisphosphate 3-kinase catalytic subunit alpha isoform (Homo sapiens, UniProt P42336)
Assay: Inhibition of GST-GRP1-fused PI3Kalpha by microtiter plate based fluorescence polarization assay

Chain of Phosphatidylinositol 4,5-bisphosphate 3-kinase catalytic subunit alpha isoform (P42336 whole entry, the tested form may be a part, canonical isoform): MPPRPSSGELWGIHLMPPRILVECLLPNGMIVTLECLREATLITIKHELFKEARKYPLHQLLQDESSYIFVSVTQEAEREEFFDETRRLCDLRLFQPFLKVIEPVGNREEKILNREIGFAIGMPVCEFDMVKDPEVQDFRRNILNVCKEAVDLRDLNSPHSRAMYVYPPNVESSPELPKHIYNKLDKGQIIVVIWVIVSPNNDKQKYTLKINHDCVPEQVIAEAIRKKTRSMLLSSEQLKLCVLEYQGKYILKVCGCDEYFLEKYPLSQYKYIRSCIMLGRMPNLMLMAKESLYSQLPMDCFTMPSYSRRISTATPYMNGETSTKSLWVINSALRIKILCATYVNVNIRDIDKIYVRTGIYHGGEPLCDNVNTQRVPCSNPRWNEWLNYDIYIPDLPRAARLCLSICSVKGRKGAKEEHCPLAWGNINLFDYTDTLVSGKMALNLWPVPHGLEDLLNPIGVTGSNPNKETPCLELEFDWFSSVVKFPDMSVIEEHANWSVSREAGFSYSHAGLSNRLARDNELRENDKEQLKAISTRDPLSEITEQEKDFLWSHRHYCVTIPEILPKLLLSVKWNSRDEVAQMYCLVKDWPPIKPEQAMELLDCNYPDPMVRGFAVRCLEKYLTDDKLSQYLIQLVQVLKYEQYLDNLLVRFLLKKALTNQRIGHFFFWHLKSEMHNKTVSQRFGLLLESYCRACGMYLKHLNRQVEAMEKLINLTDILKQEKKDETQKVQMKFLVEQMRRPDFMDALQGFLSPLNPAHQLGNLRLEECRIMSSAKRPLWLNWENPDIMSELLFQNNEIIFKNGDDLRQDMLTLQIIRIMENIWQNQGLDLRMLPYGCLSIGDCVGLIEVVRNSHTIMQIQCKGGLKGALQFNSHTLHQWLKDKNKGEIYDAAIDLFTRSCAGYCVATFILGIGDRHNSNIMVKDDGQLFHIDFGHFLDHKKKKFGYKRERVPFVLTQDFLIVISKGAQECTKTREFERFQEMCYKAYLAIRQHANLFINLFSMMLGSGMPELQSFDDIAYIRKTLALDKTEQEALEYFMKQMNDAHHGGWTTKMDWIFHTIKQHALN

`OCc1cccc(-c2nc(N3CCOCC3)c3ncn(CC4CCN(Cc5ccccc5)CC4)c3n2)c1` and `Oc1cccc(-c2nc(N3CCOCC3)c3ncn(CC4CCN(Cc5ccccc5)CC4)c3n2)c1` are within 1.5-fold of each other in IC50: 248 nM for the first, 199 nM for the second.

Going from `Oc1cccc(-c2nc(N3CCCCC3)c3nc[nH]c3n2)c1` to `Oc1cccc(-c2nc(N3CCOCC3)c3nc[nH]c3n2)c1`, the IC50 falls from 3770 nM to 232 nM (16-fold). The second is the more potent here.

`CS(=O)(=O)c1cccc(-c2nc(N3CCOCC3)c3nc[nH]c3n2)c1` and `CS(=O)(=O)Nc1cccc(-c2nc(N3CCOCC3)c3nc[nH]c3n2)c1` are within 1.5-fold of each other in IC50: 3900 nM for the first, 4380 nM for the second.

First: c1nc2c(N3CCOCC3)nc(-c3ccsc3)nc2[nH]1
Second: c1csc(-c2nc(N3CCOCC3)c3nc[nH]c3n2)c1
The IC50 of the first is 3.7-fold higher: 2380 nM for the first, 640 nM for the second.

`OCc1cccc(-c2nc(N3CCOCC3)c3ncn(C4CCNCC4)c3n2)c1` and `Oc1cccc(-c2nc(N3CCOCC3)c3ncn(C4CCNCC4)c3n2)c1` are within 1.5-fold of each other in IC50: 58 nM for the first, 65 nM for the second.

`Oc1ccc(-c2nc(N3CCOCC3)c3nc[nH]c3n2)cc1` and `OCc1ccc(-c2nc(N3CCOCC3)c3nc[nH]c3n2)cc1` are within 1.5-fold of each other in IC50: 2540 nM for the first, 2890 nM for the second.

Compared with `CS(=O)(=O)c1ccc(-c2nc(N3CCOCC3)c3nc[nH]c3n2)cc1`, `NC(=O)c1ccc(-c2nc(N3CCOCC3)c3nc[nH]c3n2)cc1` is 3.8-fold higher in IC50: 1760 nM for the first, 6700 nM for the second. The first is the more potent here.

Going from `Oc1ccccc1-c1nc(N2CCOCC2)c2nc[nH]c2n1` to `N#Cc1cccc(-c2nc(N3CCOCC3)c3nc[nH]c3n2)c1`, the IC50 rises from 667 nM to 2910 nM (4.4-fold). The first is the more potent here.

Compared with `Oc1cccc(-c2nc(N3CCOCC3)c3ncn(C4CCN(Cc5ccccc5)CC4)c3n2)c1`, `OCc1cccc(-c2nc(N3CCOCC3)c3cnn(C4CCN(Cc5ccccc5)CC4)c3n2)c1` is 3.2-fold lower in IC50: 80 nM for the first, 25 nM for the second.

Compared with `c1nc2c(N3CCOCC3)nc(-c3ccoc3)nc2[nH]1`, `c1nc2c(N3CCOCC3)nc(-c3ccc4c(c3)OCO4)nc2[nH]1` is 3.1-fold lower in IC50: 3790 nM for the first, 1210 nM for the second. The second is the more potent here.

`c1nc2c(N3CCOCC3)nc(-c3ccc4c(c3)OCCO4)nc2[nH]1` and `c1cc2ccc(-c3nc(N4CCOCC4)c4nc[nH]c4n3)cc2[nH]1` are within 1.5-fold of each other in IC50: 3480 nM for the first, 2330 nM for the second.

Target: Phosphatidylinositol 4,5-bisphosphate 3-kinase catalytic subunit gamma isoform (Homo sapiens, UniProt P48736)
Assay: Inhibition of GST-GRP1-fused PI3Kgamma by microtiter plate based fluorescence polarization assay
In short: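 Fluorescence polarization assay monitoring PIP3 production by PI3K p110α or p110γ. IC50 values are the means of two experiments, SD ±10%.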

Chain of Phosphatidylinositol 4,5-bisphosphate 3-kinase catalytic subunit gamma isoform (P48736 whole entry, the tested form may be a part, canonical isoform): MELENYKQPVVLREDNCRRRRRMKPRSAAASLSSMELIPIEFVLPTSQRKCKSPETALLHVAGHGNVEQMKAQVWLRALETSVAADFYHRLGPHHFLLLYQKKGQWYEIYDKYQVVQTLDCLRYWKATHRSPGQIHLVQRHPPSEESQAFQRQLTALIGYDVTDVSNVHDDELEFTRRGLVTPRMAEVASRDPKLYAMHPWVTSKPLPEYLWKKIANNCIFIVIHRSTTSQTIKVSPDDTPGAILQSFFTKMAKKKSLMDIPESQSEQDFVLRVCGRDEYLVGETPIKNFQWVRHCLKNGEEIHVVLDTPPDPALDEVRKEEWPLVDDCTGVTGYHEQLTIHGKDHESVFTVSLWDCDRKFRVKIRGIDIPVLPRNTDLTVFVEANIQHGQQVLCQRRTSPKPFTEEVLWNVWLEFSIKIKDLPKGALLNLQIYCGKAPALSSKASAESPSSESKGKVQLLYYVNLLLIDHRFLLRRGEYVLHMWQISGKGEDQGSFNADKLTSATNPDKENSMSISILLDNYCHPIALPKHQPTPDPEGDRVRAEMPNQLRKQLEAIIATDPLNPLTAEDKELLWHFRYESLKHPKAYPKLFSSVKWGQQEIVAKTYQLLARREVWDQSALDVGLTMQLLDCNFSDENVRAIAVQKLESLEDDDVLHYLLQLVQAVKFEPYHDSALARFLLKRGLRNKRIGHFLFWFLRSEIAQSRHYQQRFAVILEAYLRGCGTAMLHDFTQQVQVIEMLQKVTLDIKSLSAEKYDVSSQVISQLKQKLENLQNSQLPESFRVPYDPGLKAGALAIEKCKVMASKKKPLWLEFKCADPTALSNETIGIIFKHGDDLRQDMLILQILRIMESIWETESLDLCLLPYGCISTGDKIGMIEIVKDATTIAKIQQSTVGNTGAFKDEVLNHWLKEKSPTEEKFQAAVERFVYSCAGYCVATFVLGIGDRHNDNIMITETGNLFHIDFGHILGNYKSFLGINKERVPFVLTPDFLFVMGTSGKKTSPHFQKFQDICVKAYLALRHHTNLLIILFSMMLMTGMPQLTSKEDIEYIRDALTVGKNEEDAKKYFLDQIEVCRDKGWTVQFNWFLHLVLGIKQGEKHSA

`OCc1cccc(-c2nc(N3CCOCC3)c3ncn(CC4CCN(Cc5ccccc5)CC4)c3n2)c1` and `Oc1cccc(-c2nc(N3CCOCC3)c3ncn(CC4CCN(Cc5ccccc5)CC4)c3n2)c1` are within 1.5-fold of each other in IC50: 1650 nM for the first, 2380 nM for the second.

`Oc1cccc(-c2nc(N3CCCCC3)c3nc[nH]c3n2)c1` and `N#Cc1cccc(-c2nc(N3CCOCC3)c3nc[nH]c3n2)c1` are within 1.5-fold of each other in IC50: 10300 nM for the first, 8300 nM for the second.

`CS(=O)(=O)c1cccc(-c2nc(N3CCOCC3)c3nc[nH]c3n2)c1` and `CS(=O)(=O)Nc1cccc(-c2nc(N3CCOCC3)c3nc[nH]c3n2)c1` are the same in IC50: 7910 nM for the first, 7910 nM for the second.

Going from `Oc1cccc(-c2nc(N3CCOCC3)c3cnn(C4CCN(Cc5ccccc5)CC4)c3n2)c1` to `OCc1cccc(-c2nc(N3CCOCC3)c3cnn(C4CCN(Cc5ccccc5)CC4)c3n2)c1`, the IC50 falls from 2370 nM to 975 nM (2.4-fold).

`c1nc2c(N3CCOCC3)nc(-c3ccsc3)nc2[nH]1` and `c1csc(-c2nc(N3CCOCC3)c3nc[nH]c3n2)c1` are within 1.5-fold of each other in IC50: 8000 nM for the first, 6740 nM for the second.

`Oc1ccc(-c2nc(N3CCOCC3)c3nc[nH]c3n2)cc1` and `OCc1ccc(-c2nc(N3CCOCC3)c3nc[nH]c3n2)cc1` are within 1.5-fold of each other in IC50: 8560 nM for the first, 7970 nM for the second.

Compared with `CS(=O)(=O)c1ccc(-c2nc(N3CCOCC3)c3nc[nH]c3n2)cc1`, `NC(=O)c1ccc(-c2nc(N3CCOCC3)c3nc[nH]c3n2)cc1` is 1.7-fold higher in IC50: 5830 nM for the first, 10000 nM for the second.

First: Oc1ccccc1-c1nc(N2CCOCC2)c2nc[nH]c2n1
Second: c1nc2c(N3CCOCC3)nc(-c3ccoc3)nc2[nH]1
The IC50 of the first is 2.1-fold lower: 5140 nM for the first, 11000 nM for the second. The first is the more potent here.

Compared with `Oc1cccc(-c2nc(N3CCOCC3)c3ncn(C4CCN(Cc5ccccc5)CC4)c3n2)c1`, `Oc1cccc(-c2nc(N3CCOCC3)c3ncn(C4CCNCC4)c3n2)c1` is 82-fold lower in IC50: 10800 nM for the first, 131 nM for the second. The second is the more potent here.

Compared with `Oc1cccc(-c2nc(N3CCOCC3)c3cnn(C4CCNCC4)c3n2)c1`, `c1cc2ccc(-c3nc(N4CCOCC4)c4nc[nH]c4n3)cc2[nH]1` is 7.4-fold higher in IC50: 993 nM for the first, 7370 nM for the second.

`c1nc2c(N3CCOCC3)nc(-c3ccc4c(c3)OCCO4)nc2[nH]1` and `c1nc2c(N3CCOCC3)nc(-c3ccc4c(c3)OCO4)nc2[nH]1` are within 1.5-fold of each other in IC50: 7580 nM for the first, 6910 nM for the second.

Target: Serine/threonine-protein kinase mTOR (Homo sapiens, UniProt P42345)
Assay: Inhibition of human TOR in HEK293 cells by DELFIA
Assay type: cell-based
In short: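 DELFIA-format assay detecting phosphorylated His6-S6K substrate. IC50 values are the means of two experiments, SD ±10%.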

`Oc1cccc(-c2nc(N3CCOCC3)c3cnn(C4CCN(Cc5ccccc5)CC4)c3n2)c1` and `OCc1cccc(-c2nc(N3CCOCC3)c3cnn(C4CCN(Cc5ccccc5)CC4)c3n2)c1` are within 1.5-fold of each other in IC50: 83 nM for the first, 90 nM for the second.

Going from `Oc1cccc(-c2nc(N3CCOCC3)c3nc[nH]c3n2)c1` to `c1cc2ccc(-c3nc(N4CCOCC4)c4nc[nH]c4n3)cc2[nH]1`, the IC50 falls from 2380 nM to 150 nM (16-fold). The second is the more potent here.

`Oc1cccc(-c2nc(N3CCOCC3)c3ncn(C4CCNCC4)c3n2)c1` and `OCc1cccc(-c2nc(N3CCOCC3)c3ncn(C4CCN(Cc5ccccc5)CC4)c3n2)c1` are within 1.5-fold of each other in IC50: 870 nM for the first, 691 nM for the second.

Test system: not listed separately
Assay: Selectivity ratio of IC50 for PI3Kgamma to IC50 for PI3Kalpha

`OCc1cccc(-c2nc(N3CCOCC3)c3ncn(C4CCNCC4)c3n2)c1` showed a Ratio IC50 of 11.

Test system: not listed separately
Assay: Selectivity ratio of IC50 for human TOR to IC50 for PI3Kalpha

For `OCc1cccc(-c2nc(N3CCOCC3)c3ncn(C4CCNCC4)c3n2)c1`, the Ratio IC50 was > 100.

Test system: Caco-2
Assay: Antiproliferative activity against human Caco-2 cells
Assay type: functional, cell-based
In short: (§1)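 Growth densities of Caco-2 (colorectal), LoVo (colon) and PC3MM2 (prostate) adenocarcinoma cultures monitored after compound exposure to measure proliferation.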

`OCc1cccc(-c2nc(N3CCOCC3)c3ncn(CC4CCN(Cc5ccccc5)CC4)c3n2)c1` and `Oc1cccc(-c2nc(N3CCOCC3)c3ncn(CC4CCN(Cc5ccccc5)CC4)c3n2)c1` are within 1.5-fold of each other in IC50: 5790 nM for the first, 6490 nM for the second.

First: Oc1cccc(-c2nc(N3CCOCC3)c3cnn(C4CCN(Cc5ccccc5)CC4)c3n2)c1
Second: OCc1cccc(-c2nc(N3CCOCC3)c3cnn(C4CCN(Cc5ccccc5)CC4)c3n2)c1
The IC50 of the first is 4.5-fold higher: 5970 nM for the first, 1340 nM for the second.

`OCc1cccc(-c2nc(N3CCOCC3)c3ncn(C4CCNCC4)c3n2)c1` and `Oc1cccc(-c2nc(N3CCOCC3)c3ncn(C4CCNCC4)c3n2)c1` are within 1.5-fold of each other in IC50: 4500 nM for the first, 4040 nM for the second.

`Oc1ccccc1-c1nc(N2CCOCC2)c2nc[nH]c2n1` and `c1csc(-c2nc(N3CCOCC3)c3nc[nH]c3n2)c1` cannot be ordered by IC50: > 10000 nM for the first, > 10000 nM for the second.

Going from `Oc1cccc(-c2nc(N3CCOCC3)c3ncn(C4CCN(Cc5ccccc5)CC4)c3n2)c1` to `OCc1cccc(-c2nc(N3CCOCC3)c3ncn(C4CCN(Cc5ccccc5)CC4)c3n2)c1`, the IC50 falls from > 10000 nM to 5170 nM. The second is the more potent here.

For `Oc1cccc(-c2nc(N3CCOCC3)c3cnn(C4CCNCC4)c3n2)c1`, the IC50 was 5580 nM.

Test system: LoVo
Assay: Antiproliferative activity against human LoVo cells
Assay type: functional, cell-based
In short: as §1

`OCc1cccc(-c2nc(N3CCOCC3)c3ncn(CC4CCN(Cc5ccccc5)CC4)c3n2)c1` and `Oc1cccc(-c2nc(N3CCOCC3)c3ncn(CC4CCN(Cc5ccccc5)CC4)c3n2)c1` are within 1.5-fold of each other in IC50: 3080 nM for the first, 3510 nM for the second.

First: Oc1cccc(-c2nc(N3CCOCC3)c3cnn(C4CCN(Cc5ccccc5)CC4)c3n2)c1
Second: OCc1cccc(-c2nc(N3CCOCC3)c3cnn(C4CCN(Cc5ccccc5)CC4)c3n2)c1
The IC50 of the first is 3.2-fold higher: 1610 nM for the first, 511 nM for the second. The second is the more potent here.

`OCc1cccc(-c2nc(N3CCOCC3)c3ncn(C4CCNCC4)c3n2)c1` and `Oc1cccc(-c2nc(N3CCOCC3)c3ncn(C4CCNCC4)c3n2)c1` are within 1.5-fold of each other in IC50: 1870 nM for the first, 2020 nM for the second.

Going from `Oc1ccccc1-c1nc(N2CCOCC2)c2nc[nH]c2n1` to `c1csc(-c2nc(N3CCOCC3)c3nc[nH]c3n2)c1`, the IC50 rises from 7310 nM to > 10000 nM.

Compared with `Oc1cccc(-c2nc(N3CCOCC3)c3ncn(C4CCN(Cc5ccccc5)CC4)c3n2)c1`, `OCc1cccc(-c2nc(N3CCOCC3)c3ncn(C4CCN(Cc5ccccc5)CC4)c3n2)c1` is 1.9-fold lower in IC50: 1950 nM for the first, 1050 nM for the second.

Compound `Oc1cccc(-c2nc(N3CCOCC3)c3cnn(C4CCNCC4)c3n2)c1` has an IC50 of 1580 nM.

Test system: PC-3
Assay: Antiproliferative activity against human PC3 cells
Assay type: functional, cell-based
In short: as §1

`OCc1cccc(-c2nc(N3CCOCC3)c3ncn(CC4CCN(Cc5ccccc5)CC4)c3n2)c1` and `Oc1cccc(-c2nc(N3CCOCC3)c3ncn(CC4CCN(Cc5ccccc5)CC4)c3n2)c1` are within 1.5-fold of each other in IC50: 9270 nM for the first, 7350 nM for the second.

Going from `Oc1cccc(-c2nc(N3CCOCC3)c3cnn(C4CCN(Cc5ccccc5)CC4)c3n2)c1` to `OCc1cccc(-c2nc(N3CCOCC3)c3cnn(C4CCN(Cc5ccccc5)CC4)c3n2)c1`, the IC50 falls from 940 nM to 345 nM (2.7-fold). The second is the more potent here.

Compared with `OCc1cccc(-c2nc(N3CCOCC3)c3ncn(C4CCNCC4)c3n2)c1`, `Oc1cccc(-c2nc(N3CCOCC3)c3ncn(C4CCNCC4)c3n2)c1` is 1.6-fold lower in IC50: 2360 nM for the first, 1520 nM for the second.

`Oc1ccccc1-c1nc(N2CCOCC2)c2nc[nH]c2n1` and `c1csc(-c2nc(N3CCOCC3)c3nc[nH]c3n2)c1` cannot be ordered by IC50: > 10000 nM for the first, > 10000 nM for the second.

`Oc1cccc(-c2nc(N3CCOCC3)c3ncn(C4CCN(Cc5ccccc5)CC4)c3n2)c1` and `OCc1cccc(-c2nc(N3CCOCC3)c3ncn(C4CCN(Cc5ccccc5)CC4)c3n2)c1` are within 1.5-fold of each other in IC50: 1110 nM for the first, 1280 nM for the second.

Work on `Oc1cccc(-c2nc(N3CCOCC3)c3cnn(C4CCNCC4)c3n2)c1` yielded an IC50 of 922 nM.

Test system: MDA-MB-361
Assay: Inhibition of PI3K in human MDA-MB-361 cells assessed as reduction of phosphorylated Akt (T308) level at 3 to 30 uM after 4 hrs by immunoblotting
Assay type: cell-based
In short: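 MDA-361 breast adenocarcinoma cells were treated in growth media for 4 h with the indicated doses, with a DMSO control. Lysates were immunoblotted for phospho-Akt T308, and for cleaved PARP as an apoptosis marker.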

In the case of `OCc1cccc(-c2nc(N3CCOCC3)c3ncn(C4CCN(Cc5ccccc5)CC4)c3n2)c1`, the inhibition is reported as “Active”.
